{"data": "Published values pooled from the literature", "target": "Sodium-dependent dopamine transporter (SLC6A3, Homo sapiens, UniProt Q01959)"}
{"Compound": "CNC(C)(C)C(=O)c1ccccc1", "assay": "calcium signal, agonist, fluorescence", "endpoint": "EC50", "value": "590 nM"}
{"Compound": "CN[C@]1(c2ccccc2Cl)CCCCC1=O", "assay": "ligand displacement, radioligand", "endpoint": "IC50", "value": "> 100000 nM"}
{"Compound": "CCC[C@@H](C(=O)c1ccc(C)cc1)N1CCCC1", "assay": "transporter uptake, inhibitor, radiometric", "endpoint": "IC50", "value": "6.2 nM"}
{"Compound": "CN1[C@H]2CC[C@@H]1[C@@H](c1cc(-c3ccccc3)no1)[C@H](OC(c1ccc(F)cc1)c1ccc(F)cc1)C2", "assay": "ligand displacement, radioligand", "endpoint": "Ki", "value": "28 nM"}
{"Compound": "CNc1nc2cc(OCCCCN3CCN(c4cccc(Cl)c4Cl)CC3)ccc2s1", "assay": "ligand displacement, radioligand", "endpoint": "Ki", "value": "2800 nM"}
{"Compound": "Fc1ccccc1C(Cc1ccccc1)N1CCCC1 (stereo not shown)", "assay": "ligand displacement, radioligand", "endpoint": "Ki", "value": "327 nM"}
{"Compound": "CC(NCc1ccccc1)C(=O)c1ccc2c(c1)OCO2 (stereo not shown)", "assay": "ligand displacement, radioligand", "endpoint": "Ki", "value": "< 100 nM"}
{"Compound": "C[C@@H](CN1CCC(Cc2ccccc2)CC1)[C@@H](O)c1ccc(O)cc1 (relative stereo)", "assay": "ligand displacement, radioligand", "endpoint": "Ki", "value": "6000 nM"}
{"Compound": "CN[C@@H](C)C(=O)c1ccccc1", "assay": "calcium signal, agonist, fluorescence", "endpoint": "EC50", "value": "240 nM"}
{"Compound": "NCCc1ccc(Oc2ccc(O)cc2)c(I)c1", "assay": "ligand displacement, radioligand", "endpoint": "IC50", "value": "800 nM"}
